Source: ChEMBL document CHEMBL1152867, “Targeting QseC signaling and virulence for antibiotic development” (Science, 2008)
Active and inactive are the calls of the source. The calls are words filed in the database; no cut-off is given here.

What was measured:
[1] = target: Beta-1 adrenergic receptor (Homo sapiens) (UniProt P08588); assay: Activation of human beta-1-adrenergic receptor expressed in HEK293 cells assessed as cAMP release at 5 uM; assay type: functional, cell-based
How it was run: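 Live HEK293 cells carried an EPAC-based cAMP BRET reporter and expressed endogenous β2 or exogenous β1 or β3 adrenergic receptors. Cells were exposed to test compound alone at 5 μM. Values are means of triplicates, representative of 3 experiments.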

Escherichia coli [2] = assay: Inhibition of [3H]norepinephrine binding to Escherichia coli Qsec at 5 fM by liposome-based scintillation counting assay
How it was run: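 Liposomes reconstituted with QseC were loaded with tritiated norepinephrine (5 μM) by freeze-thaw in liquid N2 and held 10 min at room temperature, so unbound signal could diffuse out. They were pelleted at 12,000g for 5 min and counted for tritium. Counts were normalized to liposomes loaded with 5 μM tyrosine. Compound was tested at 5 pM and 5 fM.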

Escherichia coli [3] = assay: Inhibition of epinephrine-induced EspA protein secretion in Escherichia coli 8624 at 5 pM by Western blot; assay type: functional, organism-based
How it was run: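 Secreted proteins in cell-free supernatant were TCA-precipitated and immunoblotted with rabbit polyclonal anti-EspA and anti-EspB, with ECL detection.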

Escherichia coli [4] = assay: Inhibition of Escherichia coli attaching-effacing lesions formation in infected human HeLa cells at 5 pM by FAS test; assay type: functional, organism-based
How it was run: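 HeLa monolayers on glass coverslips were infected with a 1:100 dilution of overnight LB cultures for 6 h at 37 °C, 5% CO2. Cells were permeabilized with 0.2% Triton X-100 and stained with FITC-phalloidin for actin and propidium iodide for bacteria. Whole fields of ≥6 coverslips per strain were scored for AE lesions by fluorescence microscopy.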

Escherichia coli [5] = assay: Bacteriostatic activity against Escherichia coli 8624 at 1 uM; assay type: functional, organism-based
Escherichia coli [6] = assay: Antibacterial activity against Escherichia coli infected in New Zealand white rabbit assessed as inhibition of bacterial colonization in ileum at 20 mg/kg administered along with bacterial challenge; assay type: functional, organism-based; set-up: dose 20 mg/kg
Escherichia coli [7] = assay: Antibacterial activity against Escherichia coli infected in New Zealand white rabbit assessed as inhibition of bacterial colonization in ileum at 20 mg/kg administered 3 hrs post-bacterial challenge; assay type: functional, organism-based; set-up: dose 20 mg/kg
Escherichia coli [8] = assay: Antibacterial activity against Escherichia coli infected in New Zealand white rabbit assessed as inhibition of bacterial colonization in ileum at 20 mg/kg administered 24 hrs post-bacterial challenge; assay type: functional, organism-based; set-up: dose 20 mg/kg
Escherichia coli [9] = assay: Antibacterial activity against Escherichia coli infected in New Zealand white rabbit assessed as inhibition of bacterial colonization in cecum at 20 mg/kg pretreated before 3 hrs of bacterial challenge; assay type: functional, organism-based; set-up: dose 20 mg/kg; settings: Caecum
Escherichia coli [10] = assay: Antibacterial activity against Escherichia coli infected in New Zealand white rabbit assessed as inhibition of bacterial colonization in cecum at 20 mg/kg administered along with bacterial challenge; assay type: functional, organism-based; set-up: dose 20 mg/kg; settings: Caecum
Escherichia coli [11] = assay: Antibacterial activity against Escherichia coli infected in New Zealand white rabbit assessed as inhibition of bacterial colonization in cecum at 20 mg/kg administered 24 hrs post-bacterial challenge; assay type: functional, organism-based; set-up: dose 20 mg/kg; settings: Caecum
Salmonella typhimurium [12] = assay: Bacteriostatic activity against Salmonella Typhimurium SL1344 at 1 uM; assay type: functional, organism-based; settings: Salmonella enterica subsp. enterica serovar Typhimurium str. SL1344
Salmonella typhimurium [13] = assay: Bacteriostatic activity against Salmonella Typhimurium SL1344 at 1 uM in presence of epinephrine; assay type: functional, organism-based; settings: Salmonella enterica subsp. enterica serovar Typhimurium str. SL1344
Salmonella typhimurium [14] = assay: Antibacterial activity against Salmonella Typhimurium SL1344 infected in 129x1/SvJ mouse assessed as reduction of bacterial CFU in liver at 20 mg/kg, po after 48 hrs relative to control; assay type: functional
[15] = system: Francisella tularensis subsp. tularensis SCHU S4; assay: Antibacterial activity against Francisella tularensis SCHU S4 infected in mouse J774 cells assessed as reduction in bacterial CFU at 5 nM relative to control; assay type: functional
[16] = system: Francisella tularensis subsp. tularensis SCHU S4; assay: Inhibition of virulence gene qseC expression in Francisella tularensis SCHU S4 at 5 pM by quantitative real-time PCR; assay type: functional, organism-based
[17] = Clearance in CD1 mouse at 20 mg/kg, po; assay type: ADME, organism-based; set-up: dose 20 mg/kg, route oral; settings: in vivo
How it was run: (§1)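 Terminal cardiac bleeds were taken in groups of three at set times. Plasma was acetonitrile-precipitated with internal standard and analysed by LC/MS/MS against a spiked-plasma standard curve. Parameters came from noncompartmental analysis.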

[18] = Cmax in CD1 mouse at 20 mg/kg, po; assay type: ADME, organism-based; set-up: dose 20 mg/kg, route oral; settings: in vivo; how it was run: as §1
[19] = Terminal half life in CD1 mouse at 20 mg/kg, po; assay type: ADME, organism-based; set-up: dose 20 mg/kg, route oral; settings: in vivo, read-out: beta t1/2; how it was run: as §1
[20] = AUC in CD1 mouse at 20 mg/kg, po; assay type: ADME, organism-based; set-up: dose 20 mg/kg, route oral; settings: plasma; how it was run: as §1
[21] = AUC in CD1 mouse at 10 mg/kg, iv administered as bolus dose; assay type: ADME, organism-based; set-up: dose 10 mg/kg, route intravenous; settings: plasma
How it was run: (§2)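 Groups of three were bled terminally by cardiac puncture at set times. Plasma was acetonitrile-precipitated with internal standard and quantified by electrospray LC/MS/MS against a plasma standard curve (10-1000 ng/ml). Noncompartmental analysis was used.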

[22] = AUC in CD1 mouse at 5 mg/kg, iv administered as bolus dose; assay type: ADME, organism-based; set-up: dose 5 mg/kg, route intravenous; settings: plasma; how it was run: as §2
[23] = system: Francisella tularensis subsp. tularensis SCHU S4; assay: Antibacterial activity against Francisella tularensis SCHU S4 infected C3H HeN mouse assessed as survival at 20 mg/kg, po administered single dose 3 hrs post-bacterial measured after 9 days; assay type: functional
Mus musculus [24] = assay: Toxicity in CD1 mouse assessed as change in heart weight at 20 mg/kg, po administered daily once for 5 days measured 3 days after final dose; assay type: organism-based; set-up: dose 20 mg/kg, route oral; settings: in vivo
How it was run: (§3)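 Female CD-1 mice (~22 g), three per group, given 20 mg/kg by oral gavage once daily for 5 days. Vehicle-only mice served as controls. Animals were weighed and observed daily. Three days after the last dose they were weighed and sacrificed. Blood was taken for chemistry and complete blood counts, and organs were weighed.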

Mus musculus [25] = assay: Toxicity in CD1 mouse assessed as change in liver weight at 20 mg/kg, po administered daily once for 5 days measured 3 days after final dose; assay type: organism-based; set-up: dose 20 mg/kg, route oral; settings: in vivo, 72 h; how it was run: as §3
Mus musculus [26] = assay: Toxicity in CD1 mouse assessed as change in thymus weight at 20 mg/kg, po administered daily once for 5 days measured 3 days after final dose; assay type: organism-based; set-up: dose 20 mg/kg, route oral; settings: in vivo; how it was run: as §3
Mus musculus [27] = assay: Toxicity in CD1 mouse assessed as aspartate transaminase levels at 20 mg/kg, po administered daily once for 5 days measured 3 days after final dose; assay type: organism-based; set-up: dose 20 mg/kg, route oral; settings: in vivo, 72 h
Mus musculus [28] = assay: Toxicity in CD1 mouse assessed as total bilirubin levels at 20 mg/kg, po administered daily once for 5 days measured 3 days after final dose; assay type: organism-based; set-up: dose 20 mg/kg, route oral; settings: in vivo, 72 h; how it was run: as §3
Mus musculus [29] = assay: Toxicity in CD1 mouse assessed as calcium levels at 20 mg/kg, po administered daily once for 5 days measured 3 days after final dose; assay type: organism-based; set-up: dose 20 mg/kg, route oral; settings: in vivo, 72 h; how it was run: as §3
Mus musculus [30] = assay: Toxicity in CD1 mouse assessed as albumin levels at 20 mg/kg, po administered daily once for 5 days measured 3 days after final dose; assay type: organism-based; set-up: dose 20 mg/kg, route oral; settings: in vivo, 72 h
Mus musculus [31] = assay: Toxicity in CD1 mouse assessed as basophil counts at 20 mg/kg, po administered daily once for 5 days measured 3 days after final dose; assay type: organism-based; set-up: dose 20 mg/kg, route oral; settings: in vivo, 72 h; how it was run: as §3
Mus musculus [32] = assay: Toxicity in CD1 mouse assessed as hemoglobin levels at 20 mg/kg, po administered daily once for 5 days measured 3 days after final dose; assay type: organism-based; set-up: dose 20 mg/kg, route oral; settings: in vivo, 72 h; how it was run: as §3
Mus musculus [33] = assay: Toxicity in CD1 mouse assessed as mean corpuscular hemoglobin concentration at 20 mg/kg, po administered daily once for 5 days measured 3 days after final dose; assay type: organism-based; set-up: dose 20 mg/kg, route oral; settings: in vivo, 72 h; how it was run: as §3
Mus musculus [34] = assay: Toxicity in CD1 mouse assessed as mean platelet volume at 20 mg/kg, po administered daily once for 5 days measured 3 days after final dose; assay type: organism-based; set-up: dose 20 mg/kg, route oral; settings: in vivo, 72 h; how it was run: as §3
Escherichia coli [35] = assay: Antibacterial activity against Escherichia coli 8624 assessed as induction of SOS response; assay type: functional, organism-based

Beta-1 adrenergic receptor (Homo sapiens), sequence (P08588 whole entry, looked up): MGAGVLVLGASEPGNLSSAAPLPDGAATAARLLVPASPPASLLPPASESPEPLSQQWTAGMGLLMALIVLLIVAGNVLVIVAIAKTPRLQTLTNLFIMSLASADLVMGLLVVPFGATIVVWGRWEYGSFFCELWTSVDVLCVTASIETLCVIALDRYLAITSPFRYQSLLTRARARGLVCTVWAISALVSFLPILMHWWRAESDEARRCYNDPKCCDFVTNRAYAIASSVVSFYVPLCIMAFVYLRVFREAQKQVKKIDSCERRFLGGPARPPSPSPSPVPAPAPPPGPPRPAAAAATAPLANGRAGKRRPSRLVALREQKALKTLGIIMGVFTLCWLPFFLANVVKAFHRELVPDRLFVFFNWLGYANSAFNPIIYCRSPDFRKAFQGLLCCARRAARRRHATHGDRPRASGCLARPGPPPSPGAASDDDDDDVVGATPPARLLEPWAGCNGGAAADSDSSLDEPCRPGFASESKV

SMILES: O=S(=O)(Nc1ccccc1)c1ccc(NC(=S)Nc2ccccc2)cc1
- Activity [1]: inactive
- Activity (Escherichia coli [2]): inactive
- Activity (Escherichia coli [3]): Active
- Activity (Escherichia coli [4]): Active
- Activity (Escherichia coli [5]): inactive
- Activity (Escherichia coli [6]): inactive
- Activity (Escherichia coli [7]): inactive
- Activity (Escherichia coli [8]): inactive
- Activity (Escherichia coli [9]): inactive
- Activity (Escherichia coli [10]): inactive
- Activity (Escherichia coli [11]): inactive
- Activity (Salmonella typhimurium [12]): inactive
- Activity (Salmonella typhimurium [13]): inactive
- fold change (FC) (Salmonella typhimurium [14]): 10
- fold change (FC) [15]: 10
- Activity [16]: Active
- CL/F [17]: 2.34 mL/min
- Cmax [18]: 2700 ng/mL
- half-life [19]: 4.92 h
- AUC [20]: 3470 ng·h/mL
- AUC [21]: 2400 ng·h/mL
- AUC [22]: 1090 ng·h/mL
- Activity [23]: 80%
- Activity (Mus musculus [24]): Non-toxic
- Activity (Mus musculus [25]): Non-toxic
- Activity (Mus musculus [26]): Non-toxic
- Activity (Mus musculus [27]): 120.3 U/L
- Activity (Mus musculus [28]): 0.2 mg/dL
- Activity (Mus musculus [29]): 9.6 mg/dL
- Activity (Mus musculus [30]): 2.6 g/dL
- Activity (Mus musculus [31]): 0%
- Activity (Mus musculus [32]): 12 g/dL
- Activity (Mus musculus [33]): 31.3 g/dL
- Activity (Mus musculus [34]): 5 fL
- Activity (Escherichia coli [35]): inactive
